system: PC-3; assay: Cytotoxicity against human PC3 cells after 72 hrs by MTT assay; format: functional, cell-based; conditions: PC-3, 72 h
Summary of the method: (§1)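 Cells grown in MEM with 10% fetal calf serum, penicillin and streptomycin at 37 °C, 5% CO2. Exponentially growing cells seeded in quadruplicate at 5 × 10³ per well and left 24 h before compounds (DMSO stocks) were added. After 72 h exposure, MTT added for 4 h at 37 °C, formazan dissolved in DMSO, read at 570 nm. IC50 read graphically from dose–response curves.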

Row | SMILES | IC50
1 | COc1cc(/C=C/C(=O)OCC(=O)Nc2ccc(Cl)cc2)cc(OC)c1OCc1ccc(Cl)c(Cl)c1 | > 200 µM
2 | CCOc1ccc(COc2c(OC)cc(/C=C/C(=O)OCC(=O)Nc3ccccc3)cc2OC)cc1 | > 200 µM
3 | COCOc1cc(/C=C/C(=O)OCC(=O)Nc2nccs2)ccc1OCc1ccccc1 | > 200 µM
4 | O=C(COC(=O)/C=C/c1ccc(O)c(O)c1)Nc1ccc(Cl)cc1 | 160 µM
5 | COc1ccc(/C=C/C(=O)OCC(=O)Nc2ccccc2)cc1OC | > 200 µM
6 | Cc1ccc(NC(=O)COC(=O)/C=C/c2ccc(O)c(O)c2)cc1 | > 200 µM
7 | COc1ccc(NC(=O)COC(=O)/C=C/c2cc(OC)c(OCc3ccccc3)c(OC)c2)cc1 | > 200 µM
8 | COc1ccc(/C=C/C(=O)OCC(=O)NCc2ccco2)cc1OC | > 200 µM
9 | COc1ccc(NC(=O)COC(=O)/C=C/c2ccc(OCc3ccccc3)c(O)c2)cc1 | > 200 µM
10 | CCOc1ccc(COc2c(OC)cc(/C=C/C(=O)OCC(=O)Nc3ccc(Cl)cc3)cc2OC)cc1 | > 200 µM
11 | COCOc1cc(/C=C/C(=O)OCC(=O)Nc2ccc(Cl)cc2)ccc1OCc1ccccc1 | > 200 µM
12 | COCOc1cc(/C=C/C(=O)OCC(=O)NCc2ccco2)ccc1OCc1ccccc1 | > 200 µM
13 | COCOc1cc(/C=C/C(=O)OCC(=O)Nc2ccc(OC)cc2)ccc1OCc1ccccc1 | > 200 µM

system: HeLa; assay: Cytotoxicity against human HeLa cells after 72 hrs by MTT assay; format: functional, cell-based; conditions: not given; summary of the method: as §1

Row | SMILES | IC50
14 | COc1cc(/C=C/C(=O)OCC(=O)Nc2ccc(Cl)cc2)cc(OC)c1OCc1ccc(Cl)c(Cl)c1 | > 200 µM
15 | CCOc1ccc(COc2c(OC)cc(/C=C/C(=O)OCC(=O)Nc3ccccc3)cc2OC)cc1 | > 200 µM
16 | COCOc1cc(/C=C/C(=O)OCC(=O)Nc2nccs2)ccc1OCc1ccccc1 | > 200 µM
17 | O=C(COC(=O)/C=C/c1ccc(O)c(O)c1)Nc1ccc(Cl)cc1 | 195 µM
18 | COc1ccc(/C=C/C(=O)OCC(=O)Nc2ccccc2)cc1OC | 193 µM
19 | Cc1ccc(NC(=O)COC(=O)/C=C/c2ccc(O)c(O)c2)cc1 | > 200 µM
20 | COc1ccc(NC(=O)COC(=O)/C=C/c2cc(OC)c(OCc3ccccc3)c(OC)c2)cc1 | > 200 µM
21 | COc1ccc(/C=C/C(=O)OCC(=O)NCc2ccco2)cc1OC | > 200 µM
22 | COc1ccc(NC(=O)COC(=O)/C=C/c2ccc(OCc3ccccc3)c(O)c2)cc1 | > 200 µM
23 | CCOc1ccc(COc2c(OC)cc(/C=C/C(=O)OCC(=O)Nc3ccc(Cl)cc3)cc2OC)cc1 | > 200 µM
24 | COCOc1cc(/C=C/C(=O)OCC(=O)Nc2ccc(Cl)cc2)ccc1OCc1ccccc1 | > 200 µM
25 | COCOc1cc(/C=C/C(=O)OCC(=O)NCc2ccco2)ccc1OCc1ccccc1 | > 200 µM
26 | COCOc1cc(/C=C/C(=O)OCC(=O)Nc2ccc(OC)cc2)ccc1OCc1ccccc1 | 155 µM

system: HL-60; assay: Cytotoxicity against human HL60 cells after 72 hrs by MTT assay; format: functional, cell-based; conditions: HL-60, 72 h; summary of the method: as §1

Row | SMILES | IC50
27 | COc1cc(/C=C/C(=O)OCC(=O)Nc2ccc(Cl)cc2)cc(OC)c1OCc1ccc(Cl)c(Cl)c1 | 73.9 µM
28 | CCOc1ccc(COc2c(OC)cc(/C=C/C(=O)OCC(=O)Nc3ccccc3)cc2OC)cc1 | > 200 µM
29 | COCOc1cc(/C=C/C(=O)OCC(=O)Nc2nccs2)ccc1OCc1ccccc1 | > 200 µM
30 | O=C(COC(=O)/C=C/c1ccc(O)c(O)c1)Nc1ccc(Cl)cc1 | 8.1 µM
31 | COc1ccc(/C=C/C(=O)OCC(=O)Nc2ccccc2)cc1OC | 46.4 µM
32 | Cc1ccc(NC(=O)COC(=O)/C=C/c2ccc(O)c(O)c2)cc1 | 92.6 µM
33 | COc1ccc(NC(=O)COC(=O)/C=C/c2cc(OC)c(OCc3ccccc3)c(OC)c2)cc1 | > 200 µM
34 | COc1ccc(/C=C/C(=O)OCC(=O)NCc2ccco2)cc1OC | 92.5 µM
35 | COc1ccc(NC(=O)COC(=O)/C=C/c2ccc(OCc3ccccc3)c(O)c2)cc1 | > 200 µM
36 | CCOc1ccc(COc2c(OC)cc(/C=C/C(=O)OCC(=O)Nc3ccc(Cl)cc3)cc2OC)cc1 | > 200 µM
37 | COCOc1cc(/C=C/C(=O)OCC(=O)Nc2ccc(Cl)cc2)ccc1OCc1ccccc1 | > 200 µM
38 | COCOc1cc(/C=C/C(=O)OCC(=O)NCc2ccco2)ccc1OCc1ccccc1 | 82.2 µM
39 | COCOc1cc(/C=C/C(=O)OCC(=O)Nc2ccc(OC)cc2)ccc1OCc1ccccc1 | > 200 µM

system: K562; assay: Cytotoxicity against human K562 cells after 72 hrs by MTT assay; format: functional, cell-based; conditions: K562, 72 h; summary of the method: as §1

Row | SMILES | IC50
40 | COc1cc(/C=C/C(=O)OCC(=O)Nc2ccc(Cl)cc2)cc(OC)c1OCc1ccc(Cl)c(Cl)c1 | > 200 µM
41 | CCOc1ccc(COc2c(OC)cc(/C=C/C(=O)OCC(=O)Nc3ccccc3)cc2OC)cc1 | > 200 µM
42 | COCOc1cc(/C=C/C(=O)OCC(=O)Nc2nccs2)ccc1OCc1ccccc1 | > 200 µM
43 | O=C(COC(=O)/C=C/c1ccc(O)c(O)c1)Nc1ccc(Cl)cc1 | 99.4 µM
44 | COc1ccc(/C=C/C(=O)OCC(=O)Nc2ccccc2)cc1OC | > 200 µM
45 | Cc1ccc(NC(=O)COC(=O)/C=C/c2ccc(O)c(O)c2)cc1 | > 200 µM
46 | COc1ccc(NC(=O)COC(=O)/C=C/c2cc(OC)c(OCc3ccccc3)c(OC)c2)cc1 | > 200 µM
47 | COc1ccc(/C=C/C(=O)OCC(=O)NCc2ccco2)cc1OC | 0.8 µM
48 | COc1ccc(NC(=O)COC(=O)/C=C/c2ccc(OCc3ccccc3)c(O)c2)cc1 | 56.1 µM
49 | CCOc1ccc(COc2c(OC)cc(/C=C/C(=O)OCC(=O)Nc3ccc(Cl)cc3)cc2OC)cc1 | > 200 µM
50 | COCOc1cc(/C=C/C(=O)OCC(=O)Nc2ccc(Cl)cc2)ccc1OCc1ccccc1 | > 200 µM
51 | COCOc1cc(/C=C/C(=O)OCC(=O)NCc2ccco2)ccc1OCc1ccccc1 | 0.3 µM
52 | COCOc1cc(/C=C/C(=O)OCC(=O)Nc2ccc(OC)cc2)ccc1OCc1ccccc1 | > 200 µM

system: not listed separately; assay: Cytotoxicity against human ECA109 cells after 72 hrs by MTT assay; format: functional, cell-based; conditions: ECa-109, 72 h; summary of the method: as §1

Row | SMILES | IC50
53 | COc1cc(/C=C/C(=O)OCC(=O)Nc2ccc(Cl)cc2)cc(OC)c1OCc1ccc(Cl)c(Cl)c1 | > 200 µM
54 | CCOc1ccc(COc2c(OC)cc(/C=C/C(=O)OCC(=O)Nc3ccccc3)cc2OC)cc1 | > 200 µM
55 | COCOc1cc(/C=C/C(=O)OCC(=O)Nc2nccs2)ccc1OCc1ccccc1 | > 200 µM
56 | O=C(COC(=O)/C=C/c1ccc(O)c(O)c1)Nc1ccc(Cl)cc1 | 175 µM
57 | COc1ccc(/C=C/C(=O)OCC(=O)Nc2ccccc2)cc1OC | > 200 µM
58 | Cc1ccc(NC(=O)COC(=O)/C=C/c2ccc(O)c(O)c2)cc1 | > 200 µM
59 | COc1ccc(NC(=O)COC(=O)/C=C/c2cc(OC)c(OCc3ccccc3)c(OC)c2)cc1 | > 200 µM
60 | COc1ccc(/C=C/C(=O)OCC(=O)NCc2ccco2)cc1OC | > 200 µM
61 | COc1ccc(NC(=O)COC(=O)/C=C/c2ccc(OCc3ccccc3)c(O)c2)cc1 | > 200 µM
62 | CCOc1ccc(COc2c(OC)cc(/C=C/C(=O)OCC(=O)Nc3ccc(Cl)cc3)cc2OC)cc1 | > 200 µM
63 | COCOc1cc(/C=C/C(=O)OCC(=O)Nc2ccc(Cl)cc2)ccc1OCc1ccccc1 | > 200 µM
64 | COCOc1cc(/C=C/C(=O)OCC(=O)NCc2ccco2)ccc1OCc1ccccc1 | > 200 µM
65 | COCOc1cc(/C=C/C(=O)OCC(=O)Nc2ccc(OC)cc2)ccc1OCc1ccccc1 | > 200 µM

system: not listed separately; assay: Cytotoxicity against human LS 174T cells after 72 hrs by MTT assay; format: functional, cell-based; conditions: LS174T; summary of the method: as §1

Row | SMILES | IC50
66 | COc1cc(/C=C/C(=O)OCC(=O)Nc2ccc(Cl)cc2)cc(OC)c1OCc1ccc(Cl)c(Cl)c1 | 72.4 µM
67 | CCOc1ccc(COc2c(OC)cc(/C=C/C(=O)OCC(=O)Nc3ccccc3)cc2OC)cc1 | > 200 µM
68 | COCOc1cc(/C=C/C(=O)OCC(=O)Nc2nccs2)ccc1OCc1ccccc1 | > 200 µM
69 | O=C(COC(=O)/C=C/c1ccc(O)c(O)c1)Nc1ccc(Cl)cc1 | 108 µM
70 | COc1ccc(/C=C/C(=O)OCC(=O)Nc2ccccc2)cc1OC | > 200 µM
71 | Cc1ccc(NC(=O)COC(=O)/C=C/c2ccc(O)c(O)c2)cc1 | 145 µM
72 | COc1ccc(NC(=O)COC(=O)/C=C/c2cc(OC)c(OCc3ccccc3)c(OC)c2)cc1 | > 200 µM
73 | COc1ccc(/C=C/C(=O)OCC(=O)NCc2ccco2)cc1OC | > 200 µM
74 | COc1ccc(NC(=O)COC(=O)/C=C/c2ccc(OCc3ccccc3)c(O)c2)cc1 | > 200 µM
75 | CCOc1ccc(COc2c(OC)cc(/C=C/C(=O)OCC(=O)Nc3ccc(Cl)cc3)cc2OC)cc1 | > 200 µM
76 | COCOc1cc(/C=C/C(=O)OCC(=O)Nc2ccc(Cl)cc2)ccc1OCc1ccccc1 | > 200 µM
77 | COCOc1cc(/C=C/C(=O)OCC(=O)NCc2ccco2)ccc1OCc1ccccc1 | > 200 µM
78 | COCOc1cc(/C=C/C(=O)OCC(=O)Nc2ccc(OC)cc2)ccc1OCc1ccccc1 | > 200 µM

system: not listed separately; assay: Cytotoxicity against human Bel7404 cells after 72 hrs by MTT assay; format: functional, cell-based; conditions: BEL-7404, 72 h; summary of the method: as §1

Row | SMILES | IC50
79 | COc1cc(/C=C/C(=O)OCC(=O)Nc2ccc(Cl)cc2)cc(OC)c1OCc1ccc(Cl)c(Cl)c1 | > 200 µM
80 | CCOc1ccc(COc2c(OC)cc(/C=C/C(=O)OCC(=O)Nc3ccccc3)cc2OC)cc1 | > 200 µM
81 | COCOc1cc(/C=C/C(=O)OCC(=O)Nc2nccs2)ccc1OCc1ccccc1 | 130 µM
82 | O=C(COC(=O)/C=C/c1ccc(O)c(O)c1)Nc1ccc(Cl)cc1 | > 200 µM
83 | COc1ccc(/C=C/C(=O)OCC(=O)Nc2ccccc2)cc1OC | > 200 µM
84 | Cc1ccc(NC(=O)COC(=O)/C=C/c2ccc(O)c(O)c2)cc1 | > 200 µM
85 | COc1ccc(NC(=O)COC(=O)/C=C/c2cc(OC)c(OCc3ccccc3)c(OC)c2)cc1 | > 200 µM
86 | COc1ccc(/C=C/C(=O)OCC(=O)NCc2ccco2)cc1OC | > 200 µM
87 | COc1ccc(NC(=O)COC(=O)/C=C/c2ccc(OCc3ccccc3)c(O)c2)cc1 | > 200 µM
88 | CCOc1ccc(COc2c(OC)cc(/C=C/C(=O)OCC(=O)Nc3ccc(Cl)cc3)cc2OC)cc1 | > 200 µM
89 | COCOc1cc(/C=C/C(=O)OCC(=O)Nc2ccc(Cl)cc2)ccc1OCc1ccccc1 | > 200 µM
90 | COCOc1cc(/C=C/C(=O)OCC(=O)NCc2ccco2)ccc1OCc1ccccc1 | > 200 µM
91 | COCOc1cc(/C=C/C(=O)OCC(=O)Nc2ccc(OC)cc2)ccc1OCc1ccccc1 | 133 µM

system: CNE; assay: Cytotoxicity against human CNE cells after 72 hrs by MTT assay; format: functional, cell-based; conditions: not given; summary of the method: as §1

Row | SMILES | IC50
92 | COc1cc(/C=C/C(=O)OCC(=O)Nc2ccc(Cl)cc2)cc(OC)c1OCc1ccc(Cl)c(Cl)c1 | > 200 µM
93 | CCOc1ccc(COc2c(OC)cc(/C=C/C(=O)OCC(=O)Nc3ccccc3)cc2OC)cc1 | > 200 µM
94 | COCOc1cc(/C=C/C(=O)OCC(=O)Nc2nccs2)ccc1OCc1ccccc1 | > 200 µM
95 | O=C(COC(=O)/C=C/c1ccc(O)c(O)c1)Nc1ccc(Cl)cc1 | 89.6 µM
96 | COc1ccc(/C=C/C(=O)OCC(=O)Nc2ccccc2)cc1OC | > 200 µM
97 | Cc1ccc(NC(=O)COC(=O)/C=C/c2ccc(O)c(O)c2)cc1 | > 200 µM
98 | COc1ccc(NC(=O)COC(=O)/C=C/c2cc(OC)c(OCc3ccccc3)c(OC)c2)cc1 | > 200 µM
99 | COc1ccc(/C=C/C(=O)OCC(=O)NCc2ccco2)cc1OC | > 200 µM
100 | COc1ccc(NC(=O)COC(=O)/C=C/c2ccc(OCc3ccccc3)c(O)c2)cc1 | > 200 µM
101 | CCOc1ccc(COc2c(OC)cc(/C=C/C(=O)OCC(=O)Nc3ccc(Cl)cc3)cc2OC)cc1 | > 200 µM
102 | COCOc1cc(/C=C/C(=O)OCC(=O)Nc2ccc(Cl)cc2)ccc1OCc1ccccc1 | > 200 µM
103 | COCOc1cc(/C=C/C(=O)OCC(=O)NCc2ccco2)ccc1OCc1ccccc1 | > 200 µM
104 | COCOc1cc(/C=C/C(=O)OCC(=O)Nc2ccc(OC)cc2)ccc1OCc1ccccc1 | > 200 µM
